Screening results from PubChem.
MrgX1 PAM – positive allosteric modulators of MrgX1, primary screen, HEK293 cells, Fluo-4 calcium flux; 310,000 compounds, 0.63% hits; Mas-related G-protein coupled receptor member X1 (Homo sapiens), Q96LB2; B-score at 10 µM; FDSS; hits give high values;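 active means plate-corrected calcium response at least 3 library SD above typical, normal starting fluorescence, not activating the receptor alone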;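 further: compound read alongside a low EC10 to EC30 dose of BAM8-22 agonist; peak minus trough fluorescence over baseline measured at the second addition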
Target sequence (Q96LB2 whole entry, looked up): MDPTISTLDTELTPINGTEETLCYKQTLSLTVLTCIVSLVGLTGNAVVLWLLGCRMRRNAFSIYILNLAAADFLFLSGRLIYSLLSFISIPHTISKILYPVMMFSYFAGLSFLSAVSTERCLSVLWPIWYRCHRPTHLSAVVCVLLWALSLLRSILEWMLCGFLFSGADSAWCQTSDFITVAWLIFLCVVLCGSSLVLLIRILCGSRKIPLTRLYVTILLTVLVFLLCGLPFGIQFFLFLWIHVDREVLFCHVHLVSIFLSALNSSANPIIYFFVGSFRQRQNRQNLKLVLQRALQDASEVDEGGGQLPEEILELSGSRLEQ
MrgX1 antagonist – antagonists of human MrgX1 receptor, primary screen, HEK293 cells, Fluo-4 calcium flux; Mas-related G-protein coupled receptor member X1 (Homo sapiens), Q96LB2; B-score at 10 µM; AID 588676, 2011; BAM8-22 antagonism; hits give low values; 310,000 compounds, 1.3% hits;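 active means calcium-response B-score plate-corrected more than 3 library SD below zero, starting fluorescence within 5 deviations, no agonist response on first addition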;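 further: peak minus trough fluorescence over baseline after final BAM8-22 challenge near maximal dose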
RGS4 act – RGS4 potentiators or activators, primary screen, cell-based, HEK293 M3R inducible RGS4, calcium flux; carbachol calcium flux Fluo4; hits give low values; B-score at 10 µM; 310,000 compounds, 0.92% hits;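 active means B-score of the integrated calcium signal more than 4 SD below the library mean, with starting fluorescence not abnormally high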;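 further: negative B-score means reduced calcium response which marks RGS4 activation or potentiation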
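System – HEK293 FlpIn-TREx cells, stable M3R, doxycycline-inducible RGS4 · Reagent – ECmax carbachol challenge · Times – compound preincubation 20 min at room temperature before agonist · Technique – Fluo4 fluorescence kinetic imaging of calcium · Measure – B score of integrated Fluo4 ratio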
MrgX1 ag – agonists of human MrgX1 receptor, primary screen, HEK293 cells, Fluo-4 calcium flux | Mas-related G-protein coupled receptor member X1 (Homo sapiens), Q96LB2 | Fluo-4 calcium fluorescence, agonist mode; hits give high values | B-score at 10 µM | 310,000 compounds, 0.44% hits | AID 588627, 2011;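 active means calcium response B-score plate-corrected fluorescence ratio at least 3 library SD, with starting fluorescence B-score inside 5 SD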
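System: HEK293 cells stably expressing human MrgX1 receptor; Dosing: test compound in the initial addition of three; Schedule: overnight plating, then 30 min 37 °C plus 30 min room-temperature dye loading; Detection: kinetic calcium dye fluorescence, Fluo-4 NW; Controls: per-plate positive and negative controls for Z′ factor.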
RGS4 block – RGS4 inhibitors, primary screen, cell-based, HEK293 M3R inducible RGS4, calcium flux; Fluo-4 calcium flux; hits give high values; triggered by carbachol at its EC20; AID 463165, 2010; B-score at 10 µM; Regulator of G-protein signaling 4 (Homo sapiens), P49798; 310,000 compounds, 0.45% hits;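 active means B-score, a plate-corrected calcium signal, over three deviations above library mean, with baseline fluorescence within five deviations of library mean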;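 further: RGS4 expression induced by doxycycline in cells with stable M3 receptor; B-score is computed from the integrated fluorescence ratio over baseline after carbachol; higher B-score means a larger calcium signal and so more RGS4 inhibition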
Target sequence (P49798 whole entry, looked up): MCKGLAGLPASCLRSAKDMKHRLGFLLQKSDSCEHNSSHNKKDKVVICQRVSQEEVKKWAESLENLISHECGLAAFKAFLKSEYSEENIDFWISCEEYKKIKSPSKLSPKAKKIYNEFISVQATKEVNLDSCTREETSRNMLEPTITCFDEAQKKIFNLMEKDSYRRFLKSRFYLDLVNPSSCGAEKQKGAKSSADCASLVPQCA
MrgX1 antag conf – MrgX1 receptor antagonists, duplicate retest, confirmation, HEK293 cells, Fluo-4 calcium flux; 2,300 compounds, 19% hits; shares compounds with MrgX1 antagonist; AID 602420, 2012; BAM8-22 calcium flux; hits give low values; remaining BAM8-22 calcium response % of control (hits give low values), % at 10 µM;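 active means remaining agonist calcium response no higher than 100% minus 3 SD of agonist-only control wells, with starting fluorescence near control levels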;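 further: agonist BAM8-22 given at a near maximal EC90 to ECmax level; peak minus minimum fluorescence divided by baseline after agonist addition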
HEK293 Ca flux – nonspecific calcium signal in parental HEK293, confirmation, counter-screen for MrgX1 antagonist project, parental HEK293 cells, Fluo-4 calcium flux; shares compounds with MrgX1 antagonist; Fluo-4 calcium fluorescence, FDSS; fluorescence ratio F(max-min)/F0 at 10 µM; 4,000 compounds, 2% hits;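 active means duplicate-averaged calcium fluorescence ratio at least three times the standard deviation of buffer wells, a nonspecific response in parental cells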
HEK293 Ca counter – calcium response in parental HEK293 cells, primary screen, counter-screen for MrgX1 allosteric activator project, cell-based, Fluo-4 calcium flux, duplicate; fluorescence ratio F(max-min)/F0 at 10 µM; Fluo-4 fluorescence ratio; hits give high values; shares compounds with MrgX1 antagonist; 4,000 compounds, 0.4% hits;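 active means calcium fluorescence ratio, averaged over duplicates, at least 3 SD of the buffer-well ratio, meaning a nonspecific response in receptor-free cells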;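 further: untransfected parental HEK293 lacking MrgX1 used as counterscreen for MrgX1 allosteric activators; fluorescence change taken during the second addition on a kinetic imager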
HEK293 Ca cntr2 – calcium response in parental HEK293 cells, primary screen, counter-screen for MrgX1 agonist project, cell-based, Fluo-4 calcium flux, duplicate, agonist mode. shares compounds with MrgX1 antagonist. Fluo-4 calcium fluorescence (FDSS); hits give high values. fluorescence ratio F(max-min)/F0 at 10 µM. 4,000 compounds, 8.7% hits. AID 624115, 2012;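 active means calcium fluorescence ratio at least three times the spread of buffer wells, meaning a non-specific response in parental cells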
* = called active by the depositor. A selection: hits, their analogues and other compounds. The true share with any hit is near 3.5%.

COc1cc(NC(=O)c2ccc(S(=O)(=O)N(C)C)cc2)cc(OC)c1OC was read as MrgX1 PAM inactive, MrgX1 antagonist -5.3*, RGS4 act inactive, MrgX1 ag inactive, RGS4 block inactive, MrgX1 antag conf inactive, HEK293 Ca flux inactive, HEK293 Ca counter inactive and HEK293 Ca cntr2 inactive.
Screening Cc1cccc(-n2c(C)cc(/C=C3\NC(=O)NC3=O)c2C)c1 returned MrgX1 PAM inactive, MrgX1 antagonist inactive, RGS4 act inactive, MrgX1 ag inactive and RGS4 block inactive.
`O=C(Nc1ccccc1)N(Cc1ccccc1)Cc1ccccc1` gave MrgX1 PAM inactive, MrgX1 antagonist inactive, RGS4 act inactive, MrgX1 ag inactive and RGS4 block inactive.
For N#CCSc1nc2ccccc2c(=O)n1C1CCCCC1 the results were MrgX1 PAM inactive, MrgX1 antagonist inactive, RGS4 act inactive, MrgX1 ag inactive and RGS4 block inactive.
`CC(C)CCn1c(N2CCc3ccccc3C2)nc2c1c(=O)[nH]c(=O)n2C` gave MrgX1 PAM inactive, MrgX1 antagonist -5*, RGS4 act inactive, MrgX1 ag inactive, RGS4 block inactive, MrgX1 antag conf inactive, HEK293 Ca flux inactive, HEK293 Ca counter inactive and HEK293 Ca cntr2 inactive.
For CCOc1ccc(NS(=O)(=O)c2ccc3c(c2)CCN3C(=O)CCC(=O)O)cc1 the results were MrgX1 PAM inactive, MrgX1 antagonist inactive, RGS4 act inactive, MrgX1 ag inactive and RGS4 block inactive.
CCc1ccc2nc(SCC(=O)Nc3nnc(C)s3)c(C)cc2c1 was read as MrgX1 PAM inactive, MrgX1 antagonist -6.2*, RGS4 act inactive, MrgX1 ag inactive, RGS4 block inactive, MrgX1 antag conf 83%*, HEK293 Ca flux inactive, HEK293 Ca counter inactive and HEK293 Ca cntr2 inactive.
`Cc1ccc(C)c(-c2nnc(NC(=O)CCS(=O)(=O)c3ccc(F)cc3)o2)c1` gave MrgX1 PAM inactive, MrgX1 antagonist -4.7*, RGS4 act inactive, MrgX1 ag inactive, RGS4 block inactive, MrgX1 antag conf inactive, HEK293 Ca flux inactive, HEK293 Ca counter inactive and HEK293 Ca cntr2 inactive.
For Cc1ccc2c(c1)c1c(n2C)C(C(N)=O)CCC1 (centres undefined) the results were MrgX1 PAM inactive, MrgX1 antagonist inactive, RGS4 act inactive, MrgX1 ag inactive and RGS4 block inactive.
`Cn1cc(SCC(=O)NCC2CCCO2)c2ccccc21` (centres undefined) gave MrgX1 PAM inactive, MrgX1 antagonist inactive, RGS4 act inactive, MrgX1 ag inactive and RGS4 block inactive.
Cc1cc(C)n(C(=O)c2sc3cc(F)ccc3c2Cl)n1 was read as MrgX1 PAM inactive, MrgX1 antagonist inactive, RGS4 act inactive, MrgX1 ag inactive and RGS4 block inactive.
For O=C(NCc1ccc2c(c1)OCO2)C(=O)NCC1CCCO1 (centres undefined) the results were MrgX1 PAM inactive, MrgX1 antagonist inactive, RGS4 act inactive, MrgX1 ag inactive and RGS4 block inactive.
For COc1ccc(CNC(=O)CC(C)CC2=NS(=O)(=O)c3ccccc3N2)cc1 (centres undefined) the results were MrgX1 PAM inactive, MrgX1 antagonist inactive, RGS4 act inactive, MrgX1 ag inactive and RGS4 block inactive.
CCC(=O)Nc1ccc(Cl)c(NC(=S)NC(=O)COc2ccc(Cl)cc2)c1 was read as MrgX1 PAM inactive, MrgX1 antagonist inactive, RGS4 act inactive, MrgX1 ag inactive and RGS4 block inactive.
COc1ccc(NC(=O)CSc2ccccc2)c(OC)c1 was read as MrgX1 PAM inactive, MrgX1 antagonist -9.1*, RGS4 act inactive, MrgX1 ag inactive, RGS4 block inactive, MrgX1 antag conf inactive, HEK293 Ca flux inactive, HEK293 Ca counter inactive and HEK293 Ca cntr2 inactive.
COc1ccc(-c2csc(NC(=O)Cc3ccccc3F)n2)cc1OC was read as MrgX1 PAM inactive, MrgX1 antagonist -6.1*, RGS4 act inactive, MrgX1 ag inactive, RGS4 block inactive, MrgX1 antag conf 78%*, HEK293 Ca flux inactive, HEK293 Ca counter inactive and HEK293 Ca cntr2 inactive.
`Cc1occc1C(=O)Nc1sc2c(c1C(N)=O)CCCCC2` gave MrgX1 PAM inactive, MrgX1 antagonist -6.5*, RGS4 act inactive, MrgX1 ag inactive, RGS4 block inactive, MrgX1 antag conf inactive, HEK293 Ca flux inactive, HEK293 Ca counter inactive and HEK293 Ca cntr2 inactive.
`O=C(NC1CCCN(c2ccc(C(F)(F)F)cn2)C1)c1cc(Cl)ccc1F` (centres undefined) gave MrgX1 PAM inactive, MrgX1 antagonist -6.6*, RGS4 act inactive, MrgX1 ag inactive, RGS4 block inactive, MrgX1 antag conf inactive, HEK293 Ca flux inactive, HEK293 Ca counter inactive and HEK293 Ca cntr2 inactive.
S=C(NCCc1c[nH]c2ccccc12)NC1CCCC1 was read as MrgX1 PAM inactive, MrgX1 antagonist -4.9*, RGS4 act inactive, MrgX1 ag inactive, RGS4 block inactive, MrgX1 antag conf inactive, HEK293 Ca flux inactive, HEK293 Ca counter inactive and HEK293 Ca cntr2 inactive.
